The values that follow come from ChEMBL document CHEMBL4033788, “Novel Ligustrazine-Based Analogs of Piperlongumine Potently Suppress Proliferation and Metastasis of Colorectal Cancer Cells in Vitro and in Vivo” (J Med Chem, 2018).

Values after ≈ are worked out from the molar mass of the structure shown. Active and inactive are the calls of the source. The rule behind the calls is not given here.

In general, LD50 refers to the dose expected to kill half of the subjects tested. As a reminder, the solubility is the dissolved amount per volume that the medium holds. Usually IC50 stands for the concentration that inhibits the measured activity by half.

Series [1] concerns HCT-116. Nature of the series: Induction of ROS accumulation in human HCT116 cells up to 3 hrs in presence of GSH by DCFH-DA staining-based fluorescence microscopic analysis. It is filed as functional, cell-based.
Series [2] addresses T1, Catenin beta-1 (Homo sapiens) (UniProt P35222).
T1 sequence (whole entry): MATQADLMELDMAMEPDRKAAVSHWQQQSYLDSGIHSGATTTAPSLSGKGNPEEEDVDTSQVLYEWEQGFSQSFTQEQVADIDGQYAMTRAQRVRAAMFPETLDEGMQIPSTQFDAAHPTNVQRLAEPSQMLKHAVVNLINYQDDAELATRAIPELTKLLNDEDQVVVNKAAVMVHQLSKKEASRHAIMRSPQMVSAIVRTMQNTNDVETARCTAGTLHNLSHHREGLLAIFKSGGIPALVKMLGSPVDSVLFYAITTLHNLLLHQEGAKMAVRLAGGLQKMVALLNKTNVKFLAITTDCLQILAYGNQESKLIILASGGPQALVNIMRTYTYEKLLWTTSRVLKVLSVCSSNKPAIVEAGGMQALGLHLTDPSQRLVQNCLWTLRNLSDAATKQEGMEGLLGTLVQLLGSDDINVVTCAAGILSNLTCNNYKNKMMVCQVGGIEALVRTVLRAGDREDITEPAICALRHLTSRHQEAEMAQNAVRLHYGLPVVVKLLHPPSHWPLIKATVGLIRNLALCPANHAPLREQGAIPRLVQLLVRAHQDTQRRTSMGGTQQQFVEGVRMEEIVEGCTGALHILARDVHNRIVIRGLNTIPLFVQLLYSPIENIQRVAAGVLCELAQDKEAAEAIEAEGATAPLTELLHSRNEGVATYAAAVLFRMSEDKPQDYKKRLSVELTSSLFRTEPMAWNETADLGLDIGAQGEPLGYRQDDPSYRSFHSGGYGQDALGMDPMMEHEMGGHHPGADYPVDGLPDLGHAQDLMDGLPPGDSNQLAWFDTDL
Nature of the series: Inhibition of TGF-beta1-regulated increase in nuclear beta-catenin in human HCT116 cells at 2 to 50 nM after 48 hrs by Western blot analysis. In kind it is cell-based. Summed up: (§1)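 Cytoplasmic and nuclear β-catenin were measured by Western blot in HCT-116 cells given TGF-β1 (10 ng/mL) for 48 h, with or without compound, against 0.1% DMSO vehicle. Lysates (20 μg/lane) were run on 7.5% gels and transferred to PVDF, with Lamin A among the antibodies used. Blots were read by ECL and densitometry, n = 3 independent experiments.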
For orientation: A western blot detects proteins with antibodies after separation by electrophoresis.

The target in series [3] is T1, Catenin beta-1 (Homo sapiens). Nature of the series: Inhibition of TGF-beta1-regulated decrease in cytoplasmic beta-catenin in human HCT116 cells at 2 to 50 nM after 48 hrs by Western blot analysis. It is filed as cell-based. Summed up: as §1
Series [4] has as its system Mus musculus. Nature of the series: Nephrotoxicity in BALB/c nude mouse xenografted with human HCT116 cells at 2.5 to 5 mg/kg, ip administered for 21 consecutive days. In kind it is toxicity, organism-based. The conditions noted are these: in vivo. Summed up:
(§2)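 Male BALB/c nude mice (3−5 weeks) inoculated sc with 1 × 10^7 HCT-116 cells; at tumour volume about 75 mm3 randomized (n = 8 per group) and dosed ip daily at 2.5 or 5 mg/kg for 21 consecutive days. Body weights monitored; liver, kidney, lung and heart inspected for size and morphology at sacrifice.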
For orientation: In xenograft studies the graft and the host belong to different species.

Series [5] is described as follows: Acute toxicity in ICR mouse assessed as survival rate at 50 mg/kg, ip administered for 14 days relative to control. In kind it is organism-based. Particulars: in vivo.
Series [6] in a line: Stability of compound in stimulated gastric fluid at 1 uM after 4 hrs by LC-MS/MS analysis.
Series [7] concerns Mus musculus. Nature of the series: Hepatotoxicity in BALB/c nude mouse xenografted with human HCT116 cells at 2.5 to 5 mg/kg, ip administered for 21 consecutive days. It is filed as toxicity, organism-based. Particulars: in vivo. Summed up:
as §2

The subject of series [8] is HCT-116. The series is described as follows: Inhibition of TGF-beta1-induced increase in expression levels of vimentin protein in human HCT116 cells after 48 hrs by Western blot analysis. It is filed as functional, cell-based. Summed up:
(§3)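 HCT-116 cells (1 × 10^6/well, plated overnight) were exposed to TGF-β1 (10 ng/mL) for 48 h, with or without test compound; vehicle was 0.1% DMSO. Lysates (20 μg/lane) were run on 7.5% SDS-PAGE and blotted to PVDF, with primary antibody overnight at 4 °C and HRP/ECL detection. Band densities were normalised to β-actin across three independent experiments.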

Series [9] is described as follows: Induction of ROS accumulation in human CCD-841 cells at 1 to 10 uM up to 3 hrs by DCFH-DA staining-based fluorescence spectrometric analysis. It is filed as cell-based. The conditions noted are these: ccd-841, 3 h. Put shortly:
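HCT-116 and CCD-841 cells treated in triplicate at 1, 5 and 10 μM for 1, 2 and 3 h. Intracellular ROS stained with DCFH-DA and fluorescence read on a microplate reader. Values expressed relative to DMSO control, from three separate experiments.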

Series [10] can be described thus: Acute toxicity in ip dosed ICR mouse assessed as mortality after 14 days. It is filed as organism-based. Particulars: in vivo.
A short description of series [11]: Aqueous solubility of compound by HPLC analysis. It is filed as physicochemical. The conditions noted are these: water. Summed up: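 Compound shaken in pure water or 50 mM phosphate buffer pH 7.4 at 20 °C, then centrifuged. Supernatant assayed by C18 HPLC (acetonitrile–water 60/40, 1.0 mL/min, 254 nm). Triplicate.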
Series [12] can be described thus: Acute toxicity in ICR mouse assessed as survival rate at 150 mg/kg, ip administered for 14 days relative to control. In kind it is organism-based. The conditions noted are these: in vivo.
For series [13], the target named is T1, Catenin beta-1 (Homo sapiens). Nature of the series: Inhibition of TGF-beta1-regulated decrease in cytoplasmic beta-catenin in human HCT116 cells at 50 nM after 48 hrs by Western blot analysis. In kind it is cell-based. Summed up: as §1
Series [14] addresses Glycogen synthase kinase-3 beta (Homo sapiens) (UniProt P49841). Nature of the series: Inhibition of TGF-beta1-induced GSK-3beta phosphorylation in human HCT116 cells at 50 nM after 48 hrs by Western blot analysis. It is filed as cell-based. Summed up: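 HCT-116 cells treated with or without TGF-β1 (10 ng/mL) for 48 h, with or without test agent. Lysates (20 μg/lane) run on 7.5% SDS-PAGE and transferred to PVDF. Probed for p-Akt (Ser473), Akt, p-GSK-3β (S9), GSK-3β, E-cadherin, MMP-9 and β-actin, detected by ECL. Densitometry relative to β-actin or total protein. Three independent experiments.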

Series [15] deals with HCT-116. The series is described as follows: Inhibition of TGF-beta1-induced increase in expression levels of MMP-9 protein in human HCT116 cells at 50 nM after 48 hrs by Western blot analysis. In kind it is functional, cell-based. Summed up:
as §3

The test system of series [16] is HCT-116. The series is described as follows: Antiproliferative activity against human HCT116 cells at 8 uM after 72 hrs by MTT assay. It is filed as functional, cell-based. Put shortly:
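HCT-116 cells pretreated with or without GSH (10 mM) for 1 h, washed, then treated for 72 h. Viability measured by MTT and inhibitory rates calculated. Mean ± SD of three independent experiments.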
In general terms: Formazan colour is commonly taken as a measure of viable cells.

The subject of a further series is K562. The series is described as follows: Antiproliferative activity against human K562 cells after 72 hrs in presence of ligustrazine by MTT assay. In kind it is functional, cell-based. The conditions noted are these: K562, 72 h. Put shortly: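 Cells grown in RPMI 1640 with 10% FBS in 96-well plates overnight, then exposed to test agents in triplicate for 72 h. MTT (5 mg/mL stock) added for the last 4 h, formazan dissolved in DMSO, absorbance read at 570 nm. Inhibition = (1 − OD treated/OD control) × 100%.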

Chain of Glycogen synthase kinase-3 beta (Homo sapiens) (P49841 whole entry, looked up): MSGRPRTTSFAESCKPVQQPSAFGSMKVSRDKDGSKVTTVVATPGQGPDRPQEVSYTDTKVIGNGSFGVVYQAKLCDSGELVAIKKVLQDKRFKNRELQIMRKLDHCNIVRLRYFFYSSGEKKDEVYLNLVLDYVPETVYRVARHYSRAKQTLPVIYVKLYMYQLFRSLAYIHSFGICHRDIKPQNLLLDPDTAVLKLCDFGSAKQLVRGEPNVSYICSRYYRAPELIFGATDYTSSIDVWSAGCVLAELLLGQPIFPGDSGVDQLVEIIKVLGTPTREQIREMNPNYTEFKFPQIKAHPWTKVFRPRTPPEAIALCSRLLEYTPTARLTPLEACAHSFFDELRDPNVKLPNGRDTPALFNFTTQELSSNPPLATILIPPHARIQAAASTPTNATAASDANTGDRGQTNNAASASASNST

On to `Cc1nc(C)c(/C=C/C(=O)N2CCC=C(Cl)C2=O)nc1C`, for which, in the series with HCT-116 [1], the result was inactive. Further, the inhibition entry in series [2] and in series [3] was “Active” in each case. The Activity result (with Mus musculus [4]; with Mus musculus [7]; in series [9]) was “Non-Toxic” each time. Further, the survival at 336 h in [5] amounted to 100%; in series [12], 40%. Also, the Stability result in series [6] was “Stable”. Further, the inhibition entry in the series with HCT-116 [8] was “Dose-dependent effect”. For the same molecule, in series [10], the LD50 at 336 h was 148 mg/kg. In series [11], this molecule showed a solubility of 22.8 µg/mL (≈ 74.7 µM).

As to `COc1cc(/C=C/C(=O)N2CCC=CC2=O)cc(OC)c1OC` [PIPLARTINE], the inhibition entry (in series [13]; in series [14]; in the series with HCT-116 [15]) was “Active” each time. Also, the result in the series on HCT-116 [16] was Active. Besides, the concentration for half-maximal inhibition (IC50) with K562 is 5.09 µM.
